ChEMBL document CHEMBL4261658, “4-Hydroxy-3-nitro-5-ureido-benzenesulfonamides Selectively Target the Tumor-Associated Carbonic Anhydrase Isoforms IX and XII Showing Hypoxia-Enhanced Antiproliferative Profiles” (J Med Chem, 2018)

Experiments:
HT-29 [1] = assay: Cytotoxicity against human HT-29 cells assessed as cell viability at 100 uM after 48 hrs under hypoxic conditions by MTT assay (reference value: 100%); assay type: functional; details: Homo sapiens, HT-29, 48 h; read-out: Activity
Outline: (§1)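 Cells cultured in high-glucose DMEM with 20% FBS at 37 °C and 5% CO2, seeded at 1x10^4/well, then dosed 24 h later (0–200 μM) for 48 h. Hypoxia: 1% O2, 5% CO2, balance N2 in a hypoxic workstation; normoxia: 20% O2 in air, 5% CO2. MTT (1 mg/ml) for 30 min at 37 °C, formazan dissolved in DMSO, A550. Untreated control set to 100%; quadruplicates, ≥3 cell batches, mean ± S.E.M.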

MDA-MB-231 [2] = assay: Cytotoxicity against human MDA-MB-231 cells assessed as cell viability at 30 uM after 48 hrs under normoxic conditions by MTT assay (reference value: 100%); assay type: functional; details: MDA-MB-231, 48 h, read-out: Activity; outline: as §1
PC-3 [3] = assay: Cytotoxicity against human PC3 cells assessed as cell viability at 200 uM after 48 hrs under hypoxic conditions by MTT assay (reference value: 100%); assay type: functional; details: PC-3, 48 h, read-out: Activity; outline: as §1
HT-29 [4] = assay: Cytotoxicity against human HT-29 cells assessed as cell viability at 100 uM after 48 hrs under normoxic conditions by MTT assay (reference value: 100%); assay type: functional; details: Homo sapiens, HT-29, 48 h; read-out: Activity; outline: as §1
PC-3 [5] = assay: Cytotoxicity against human PC3 cells assessed as cell viability at 100 uM after 48 hrs under hypoxic conditions by MTT assay (reference value: 100%); assay type: functional; details: PC-3, 48 h, read-out: Activity; outline: as §1
HT-29 [6] = assay: Cytotoxicity against human HT-29 cells assessed as reduction in cell viability after 48 hrs under normoxic conditions by MTT assay; assay type: functional, cell-based; details: for IC50: HT-29, 48 h; outline: as §1
MDA-MB-231 [7] = assay: Cytotoxicity against human MDA-MB-231 cells assessed as reduction in cell viability after 48 hrs under hypoxic conditions by MTT assay; assay type: functional, cell-based; details: for IC50: MDA-MB-231, 48 h; outline: as §1
MDA-MB-231 [8] = assay: Cytotoxicity against human MDA-MB-231 cells assessed as cell viability at 100 uM after 48 hrs under hypoxic conditions by MTT assay (reference value: 100%); assay type: functional; details: MDA-MB-231, 48 h, read-out: Activity; outline: as §1
MDA-MB-231 [9] = assay: Cytotoxicity against human MDA-MB-231 cells assessed as reduction in cell viability after 48 hrs under normoxic conditions by MTT assay; assay type: functional, cell-based; details: for IC50: MDA-MB-231, 48 h; outline: as §1
MDA-MB-231 [10] = assay: Cytotoxicity against human MDA-MB-231 cells assessed as cell viability at 30 uM after 48 hrs under hypoxic conditions by MTT assay (reference value: 100%); assay type: functional; details: MDA-MB-231, 48 h, read-out: Activity; outline: as §1
PC-3 [11] = assay: Cytotoxicity against human PC3 cells assessed as cell viability at 200 uM after 48 hrs under normoxic conditions by MTT assay (reference value: 100%); assay type: functional; details: PC-3, 48 h, read-out: Activity; outline: as §1
HT-29 [12] = assay: Cytotoxicity against human HT-29 cells assessed as reduction in cell viability after 48 hrs under hypoxic conditions by MTT assay; assay type: functional, cell-based; details: for IC50: HT-29, 48 h; outline: as §1
MDA-MB-231 [13] = assay: Cytotoxicity against human MDA-MB-231 cells assessed as cell viability at 200 uM after 48 hrs under hypoxic conditions by MTT assay (reference value: 100%); assay type: functional; details: MDA-MB-231, 48 h, read-out: Activity; outline: as §1
Carbonic anhydrase 9 = Carbonic anhydrase 9 (Homo sapiens, UniProt Q16790); assay: Inhibition of carbonic anhydrase 9 (unknown origin) preincubated for 15 mins by stopped flow CO2 hydration assay
PC-3 [14] = assay: Cytotoxicity against human PC3 cells assessed as cell viability at 100 uM after 48 hrs under normoxic conditions by MTT assay (reference value: 100%); assay type: functional; details: PC-3, 48 h, read-out: Activity; outline: as §1
HT-29 [15] = assay: Cytotoxicity against human HT-29 cells assessed as cell viability at 200 uM after 48 hrs under normoxic conditions by MTT assay (reference value: 100%); assay type: functional; details: Homo sapiens, HT-29, 48 h; read-out: Activity; outline: as §1
PC-3 [16] = assay: Cytotoxicity against human PC3 cells assessed as reduction in cell viability after 48 hrs under normoxic conditions by MTT assay; assay type: functional, cell-based; details: for IC50: PC-3, 48 h; outline: as §1
HT-29 [17] = assay: Cytotoxicity against human HT-29 cells assessed as cell viability at 200 uM after 48 hrs under hypoxic conditions by MTT assay (reference value: 100%); assay type: functional; details: Homo sapiens, HT-29, 48 h; read-out: Activity; outline: as §1
HT-29 [18] = assay: Cytotoxicity against human HT-29 cells assessed as cell viability at 30 uM after 48 hrs under normoxic conditions by MTT assay (reference value: 100%); assay type: functional; details: Homo sapiens, HT-29, 48 h; read-out: Activity; outline: as §1
PC-3 [19] = assay: Cytotoxicity against human PC3 cells assessed as cell viability at 30 uM after 48 hrs under normoxic conditions by MTT assay (reference value: 100%); assay type: functional; details: PC-3, 48 h, read-out: Activity; outline: as §1
Carbonic anhydrase 12 = Carbonic anhydrase 12 (Homo sapiens, UniProt O43570)
MDA-MB-231 [20] = assay: Cytotoxicity against human MDA-MB-231 cells assessed as cell viability at 100 uM after 48 hrs under normoxic conditions by MTT assay (reference value: 100%); assay type: functional; details: MDA-MB-231, 48 h, read-out: Activity; outline: as §1
MDA-MB-231 [21] = assay: Cytotoxicity against human MDA-MB-231 cells assessed as cell viability at 200 uM after 48 hrs under normoxic conditions by MTT assay (reference value: 100%); assay type: functional; details: MDA-MB-231, 48 h, read-out: Activity; outline: as §1
PC-3 [22] = assay: Cytotoxicity against human PC3 cells assessed as cell viability at 30 uM after 48 hrs under hypoxic conditions by MTT assay (reference value: 100%); assay type: functional; details: PC-3, 48 h, read-out: Activity; outline: as §1
PC-3 [23] = assay: Cytotoxicity against human PC3 cells assessed as reduction in cell viability after 48 hrs under hypoxic conditions by MTT assay; assay type: functional, cell-based; details: for IC50: PC-3, 48 h; outline: as §1
HT-29 [24] = assay: Cytotoxicity against human HT-29 cells assessed as cell viability at 30 uM after 48 hrs under hypoxic conditions by MTT assay (reference value: 100%); assay type: functional; details: Homo sapiens, HT-29, 48 h; read-out: Activity; outline: as §1
Homo sapiens = species on record: Homo sapiens; assay: Selectivity ratio of Ki for carbonic anhydrase 2 (unknown origin) to Ki for carbonic anhydrase 9 (unknown origin)
MDA-MB-231 [25] = assay: Potency index, ratio of cytotoxicity against human MDA-MB-231 cells assessed as reduction in cell viability at 100 uM after 48 hrs under hypoxic conditions by MTT assay to cytotoxicity against human MDA-MB-231 cells assessed as reduction in cell viability at 100 uM after 48 hrs under normoxic conditions by MTT assay; assay type: functional
HT-29 [26] = assay: Cytotoxicity against human HT-29 cells assessed as cell viability at 300 uM after 48 hrs under hypoxic conditions by MTT assay (reference value: 100%); assay type: functional; details: HT-29, 48 h, read-out: Activity
Carbonic anhydrase 1 = Carbonic anhydrase 1 (Homo sapiens, UniProt P00915); assay: Inhibition of recombinant human cytosolic carbonic anhydrase 1 preincubated for 15 mins by stopped flow CO2 hydration assay
Carbonic anhydrase 2 = Carbonic anhydrase 2 (Homo sapiens, UniProt P00918); assay: Inhibition of carbonic anhydrase 2 (unknown origin) preincubated for 15 mins by stopped flow CO2 hydration assay

Chain of Carbonic anhydrase 12 (O43570 whole entry): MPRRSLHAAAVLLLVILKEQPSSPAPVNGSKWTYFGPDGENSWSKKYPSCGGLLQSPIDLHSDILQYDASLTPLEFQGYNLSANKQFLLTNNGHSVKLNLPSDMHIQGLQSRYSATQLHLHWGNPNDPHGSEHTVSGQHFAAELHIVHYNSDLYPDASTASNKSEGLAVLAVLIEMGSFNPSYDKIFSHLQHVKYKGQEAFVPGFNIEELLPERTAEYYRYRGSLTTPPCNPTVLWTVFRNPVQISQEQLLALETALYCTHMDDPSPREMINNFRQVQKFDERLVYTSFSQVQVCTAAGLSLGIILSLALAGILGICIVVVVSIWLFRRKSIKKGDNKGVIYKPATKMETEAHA
Chain of Carbonic anhydrase 1 (P00915 whole entry): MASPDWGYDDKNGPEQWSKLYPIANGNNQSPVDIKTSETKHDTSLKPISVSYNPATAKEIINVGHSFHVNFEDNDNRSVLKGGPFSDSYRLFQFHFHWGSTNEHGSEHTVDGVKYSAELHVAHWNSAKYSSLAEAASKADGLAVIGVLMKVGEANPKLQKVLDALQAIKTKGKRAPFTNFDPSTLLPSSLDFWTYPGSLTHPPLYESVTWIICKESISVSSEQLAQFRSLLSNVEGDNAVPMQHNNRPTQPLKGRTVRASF

| SMILES | viability at 100 µM (HT-29 [1]) [%] | viability at 30 µM (MDA-MB-231 [2]) [%] | viability at 200 µM (PC-3 [3]) [%] | viability at 100 µM (HT-29 [4]) [%] | viability at 100 µM (PC-3 [5]) [%] | Activity (HT-29 [6]) | IC50 (HT-29 [6]) [µM] | Activity (MDA-MB-231 [7]) | IC50 (MDA-MB-231 [7]) [µM] | viability at 100 µM (MDA-MB-231 [8]) [%] | Activity (MDA-MB-231 [9]) | IC50 (MDA-MB-231 [9]) [µM] | viability at 30 µM (MDA-MB-231 [10]) [%] | viability at 200 µM (PC-3 [11]) [%] | Activity (HT-29 [12]) | IC50 (HT-29 [12]) [µM] | viability at 200 µM (MDA-MB-231 [13]) [%] | Ki (Carbonic anhydrase 9) [µM] | viability at 100 µM (PC-3 [14]) [%] | Ki (Carbonic anhydrase 12) [µM] | further results |
| --- | --- | --- | --- | --- | --- | --- | --- | --- | --- | --- | --- | --- | --- | --- | --- | --- | --- | --- | --- | --- | --- |
| Cc1cc(C)[n+](-c2cc(S(N)(=O)=O)cc([N+](=O)[O-])c2O)c(C)c1.[O-][Cl+3]([O-])([O-])[O-] | 62.5 | 40.7 | 88.9 | 97.2 | 104 | Dose-dependent effect | > 200 | Dose-dependent effect | > 200 | 111 | Dose-dependent effect | < 30 | 98.9 | 50.3 | Dose-dependent effect | > 200 | 98.3 | 0.15 | 58 | 0.22 | viability at 200 µM (HT-29 [15]): 89.4%; Activity (PC-3 [16]): Dose-dependent effect; IC50 (PC-3 [16]): 140 µM; viability at 200 µM (HT-29 [17]): 59.4%; viability at 30 µM (HT-29 [18]): 101%; viability at 30 µM (PC-3 [19]): 77.4%; viability at 100 µM (MDA-MB-231 [20]): 2.9%; viability at 200 µM (MDA-MB-231 [21]): 4%; viability at 30 µM (PC-3 [22]): 97.7%; Activity (PC-3 [23]): Dose-dependent effect; IC50 (PC-3 [23]): > 200 µM; viability at 30 µM (HT-29 [24]): 72.2% |
| NS(=O)(=O)c1cc(NC(=O)Nc2cc(C(F)(F)F)cc(C(F)(F)F)c2)c(O)c([N+](=O)[O-])c1 | 63.6 | 106 | 19.6 | 22.7 | 20.1 | Dose-dependent effect | 60.2 | Dose-dependent effect | 63.2 | 19.8 | Dose-dependent effect | 196 | 100 | 20.9 | Dose-dependent effect | 133 | 20.2 | 0.34 | 23.4 | 0.46 | Ratio Ki (Homo sapiens): 5; Activity (PC-3 [16]): Dose-dependent effect; IC50 (PC-3 [16]): 68.6 µM; Ratio (MDA-MB-231 [25]): 4; viability at 30 µM (HT-29 [18]): 102%; viability at 30 µM (PC-3 [19]): 118%; viability at 100 µM (MDA-MB-231 [20]): 101%; viability at 200 µM (MDA-MB-231 [21]): 45.8%; viability at 30 µM (PC-3 [22]): 109%; Activity (PC-3 [23]): Dose-dependent effect; IC50 (PC-3 [23]): 70.6 µM; viability at 300 µM (HT-29 [26]): 25.6%; viability at 30 µM (HT-29 [24]): 98.6% |
| NS(=O)(=O)c1cc(NC(=O)Nc2ccccc2)c(O)c([N+](=O)[O-])c1 |  |  |  |  |  |  |  |  |  |  |  |  |  |  |  |  |  | 0.94 |  | 0.83 | Ratio Ki (Homo sapiens): 3; Ki (Carbonic anhydrase 1): > 50 µM |
| NS(=O)(=O)c1cc(NC(=O)Nc2ccc(C(F)(F)F)cc2)c(O)c([N+](=O)[O-])c1 |  |  |  |  |  |  |  |  |  |  |  |  |  |  |  |  |  | 0.63 |  | 0.95 | Ki (Carbonic anhydrase 2): 0.2 µM |
